Assay results: PubChem BioAssay
Active and inactive are the calls of the source.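 How the source made its calls, unless noted: active means inhibition of the reporter signal at or above 50%; inactive means inhibition below 50%.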

Legend:
[1] = inhibitors of TNFa-induced NFkB p65 translocation, primary screen, imaging, HUVEC, MLSMR starter and 10KST1 sets (AID 438;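 active means inhibition above 20% together with a positive visual image hit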;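 further: compound added about 3h40 before a 20 min TNFalpha stimulation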;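 on inhibition: signal is the nuclear over cytoplasmic p65 intensity ratio per well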); details: HUVEC TNFa-induced p65 nuclear translocation; cell count: measured here: nuclei count (cytotoxicity indicator), at 2.08 µM; inhibition: at 2 µM, stronger effect = higher value, 0% TNFa-plus-vehicle, 100% no-TNFa wells
[2] = inhibitors of mutant huntingtin aggregation, primary screen, imaging, exon1htt(103Q)mCFP cells, high-content imaging (AID 483;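 active means visual image review flags a hit and inhibition of aggregation exceeds 20%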;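 further: compound exposure lasted 3 days before fixation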;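 on nuclei count: percent of the per-plate median nuclei count of sample wells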); details: exon1htt(103Q)mCFP cell line, aggregate imaging, at 2 µM; inhibition of aggregation: stronger effect = higher value; nuclei count: measured here: cell count, toxicity
[3] = inhibitors of E-selectin induction by TNFa, primary screen, imaging, HUVEC, immunofluorescence, MLSMR starter and 10KST1 sets (AID 487;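 active means visually confirmed hit in the image check and inhibition above 20%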;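 on inhibition: signal is fraction of cell area covered by stained E-selectin grains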;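 on nuclei count: 100% = median nuclei count of all wells on the same plate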); details: HUVEC TNFalpha-induced E-selectin immunofluorescence imaging, at 2 µM; inhibition: stronger effect = higher value; nuclei count: measured here: cell number, toxicity
[4] = molecular target: Voltage-gated potassium channel subunit beta-2 (Rattus norvegicus) (UniProt P62483); test: KvBeta enzyme negative modulators, primary screen, biochemical, NADPH fluorescence (AID 622;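 active means fluorescence slope higher than the sample average by over 3 SD, cut at about -0.22 in these data, passing the limit was not always enough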;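 further: slope of raw intensity against log time taken from 70 to 1610 s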); details: recombinant KvBeta, 4-cyanobenzaldehyde reduction, at 10 µM, stronger effect = higher value
Chain of Voltage-gated potassium channel subunit beta-2 (Rattus norvegicus) (P62483 whole entry, looked up): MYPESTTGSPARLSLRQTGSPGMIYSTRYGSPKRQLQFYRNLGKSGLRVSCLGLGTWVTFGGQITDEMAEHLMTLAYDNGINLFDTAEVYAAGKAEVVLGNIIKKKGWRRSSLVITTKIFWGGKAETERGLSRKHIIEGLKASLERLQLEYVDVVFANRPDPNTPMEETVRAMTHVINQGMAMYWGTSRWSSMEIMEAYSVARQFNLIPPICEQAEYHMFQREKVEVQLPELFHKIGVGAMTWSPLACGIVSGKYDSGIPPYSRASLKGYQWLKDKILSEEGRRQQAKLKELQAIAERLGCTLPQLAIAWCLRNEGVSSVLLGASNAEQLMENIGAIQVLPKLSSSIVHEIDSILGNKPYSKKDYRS

[5] = molecular target: Voltage-gated potassium channel subunit beta-2 (Rattus norvegicus) (UniProt P62483); test: KvBeta positive modulators, primary screen, biochemical, NADPH fluorescence (AID 623;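 active means NADPH fluorescence slope more negative than the mean of all samples by about 3 SD, 99.7% confidence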;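 further: fluorescence intensity change per second fitted from 20 to 320 s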); details: Recombinant KvBeta, NADPH fluorescence decrease slope, 10 min; at 10 µM; stronger effect = lower value
[6] = molecular target: Muscarinic acetylcholine receptor M4 (Homo sapiens) (UniProt P08173); test: compounds altering M4/GIRK thallium flux, either direction, primary screen, M4 allosteric agonist project, cell-based, HEK293 M4/GIRK, BTC-AM (AID 625;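 active means fluorescence slope after compound addition differing from the mean of all tested samples at 99.7% confidence, mostly higher but some lower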;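 further: thallium influx through GIRK channels coupled to M4 in HEK293 cells with BTC-AM dye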); details: at 10 µM, actives lie on both sides
Chain of Muscarinic acetylcholine receptor M4 (Homo sapiens) (P08173 whole entry, looked up): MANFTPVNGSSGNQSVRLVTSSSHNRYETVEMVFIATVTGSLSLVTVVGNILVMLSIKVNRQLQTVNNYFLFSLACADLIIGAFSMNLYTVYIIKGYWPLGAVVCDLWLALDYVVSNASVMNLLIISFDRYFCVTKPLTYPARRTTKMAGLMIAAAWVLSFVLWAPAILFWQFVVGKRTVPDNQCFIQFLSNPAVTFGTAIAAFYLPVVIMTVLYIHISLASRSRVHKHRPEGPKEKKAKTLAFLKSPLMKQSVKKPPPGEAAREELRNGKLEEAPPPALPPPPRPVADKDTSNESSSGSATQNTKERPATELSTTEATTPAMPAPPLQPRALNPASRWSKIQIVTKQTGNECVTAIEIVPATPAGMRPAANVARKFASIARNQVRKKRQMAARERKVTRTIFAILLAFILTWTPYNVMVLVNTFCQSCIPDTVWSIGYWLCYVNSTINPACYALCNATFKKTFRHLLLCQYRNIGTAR
Summary of the method: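 assay system = HEK293 cells with M4 receptor and GIRK channels | medium = pH 7.3 thallium assay buffer | doses = 10 µM final, single point | timing = cells overnight at 37 °C, BTC-AM loading 1 h, reads 2 min total | signal = BTC-AM fluorescence, 1 Hz kinetic reads | read-out = post-addition slope, 15–24 s, of baseline-normalized fluorescence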

[7] = inhibitors of Sendai virus-induced IRF3 signaling, primary screen, TLR/RLR signaling modifier project, cell-based, Sendai virus stimulus, luciferase, 10K MLSCN set (AID 602276;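 active means inhibition at or above 50% at 10 µM; inactive means inhibition below 50%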;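 further: firefly luciferase from ISG56 promoter only with Renilla not read in this screen; 0% = Sendai virus plus DMSO and 100% = medium plus DMSO without virus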); details: HEK293 RL24 IRF3 luciferase reporter, at 10 µM, stronger effect = higher value
[8] = inhibitors of poly I:C-induced TLR3 signaling, primary screen, cell-based, poly I:C stimulus, luciferase, 10K MLSCN set (AID 602277); details: HEK293-TLR3 RL24 IRF3 luciferase reporter, at 10 µM, stronger effect = higher value

Row | Compound | cell count [1] | inhibition [1] | inhibition of aggregation [2] | nuclei count [2] [%] | inhibition [3] | nuclei count [3] [%] | fluorescence slope [4] | NADPH fluorescence slope [5] | fluorescence slope [6] | inhibition [7] | inhibition [8]
1 | COc1ccccc1C(=O)NCCc1nc2ccccc2n1C | 564 | -11.3% (inactive) | -5.2% (inactive) | 113 | 15.5% (inactive) | 101 | -0.294 (inactive) | -2.3e-05 (inactive) | 0.00691 (inactive) | -9.79% (inactive) | -4.78% (inactive)
2 | CCOc1ccc(N(CC(=O)NCC2CCCO2)S(=O)(=O)c2ccc(OC)c(OC)c2)cc1 (centres undefined) | 326 | 3.5% (inactive) | -10.6% (inactive) | 107 | -47% (inactive) | 112 | -0.572 (inactive) | -3.5e-05 (inactive) | 0.00351 (inactive) | 10.6% (inactive) | 18.4% (inactive)
3 | CNC(=O)Nc1cccc(C(F)(F)F)c1 | 299 | -3.3% (inactive) | -31% (inactive) | 97.6 | -46.4% (inactive) | 130 | -0.566 (inactive) | -5.5e-05 (inactive) | 0.00624 (inactive) | 0.0526% (inactive) | 4.51% (inactive)
4 | COc1cc(C(=O)Nc2cc(Cl)ccc2C)c(-n2cnnn2)cc1OC | 715 | 8.8% (inactive) | 15.8% (inactive) | 83.5 | -62.1% (inactive) | 117 | -0.474 (inactive) | 0.00014 (inactive) | 0.00699 (inactive) | 13.5% (inactive) | 15.4% (inactive)
5 | O=C(O)Cn1cc2c(n1)CCCC2 | 638 | 0.2% (inactive) | -7.3% (inactive) | 104 | 13.9% (inactive) | 114 | -0.395 (inactive) | 6.4e-05 (inactive) | 0.00644 (inactive) | 9.43% (inactive) | 8.73% (inactive)
6 | CN(c1ccccc1)C(c1ccc(F)cc1)c1nnnn1CC1CCCO1 (centres undefined) | 762 | -2.9% (inactive) | -1.8% (inactive) | 100 | -61.8% (inactive) | 132 | -0.288 (inactive) | -1.6e-05 (inactive) | 0.00686 (inactive) | 16% (inactive) | 42.3% (inactive)
7 | CCOc1ccc2c(c1)sc1nc(C(=O)OC)cc(=O)n12 | 432 | 7.5% (inactive) | -10.2% (inactive) | 109 | -0.5% (inactive) | 108 | -0.175 (inactive) | -1.7e-05 (inactive) | 0.00476 (inactive) | 13.7% (inactive) | 19.3% (inactive)
8 | Cc1ncoc1C(=O)Nc1cccc(Cl)c1C | 540 | -14.2% (inactive) | 52.7% (active) | 56.4 | -38.5% (inactive) | 116 | -0.302 (inactive) | 8.7e-06 (inactive) | 0.00599 (inactive) | -22.6% (inactive) | -46.1% (inactive)
9 | CC(=O)Nc1ccc(Cl)c(C(N)=O)c1 | 445 | -0.6% (inactive) | -12.1% (inactive) | 94.4 | -97.8% (inactive) | 113 | -0.581 (inactive) | -7.9e-05 (inactive) | 0.00404 (inactive) | 19.4% (inactive) | 23.4% (inactive)
10 | CCCCOc1ccc(-c2nnn(CC(=O)NCc3ccco3)n2)cc1 | 457 | 3.9% (inactive) | -61.8% (inactive) | 18.8 | -62% (inactive) | 104 | -0.523 (inactive) | -0.000212 (inactive) | 0.00448 (inactive) | 30.6% (inactive) | -15.6% (inactive)
11 | O=C(CSc1nc2ccccc2n1CC(=O)N1CCCC1)Nc1nccs1 | 676 | 1% (inactive) | -9.6% (inactive) | 99.7 | -3.7% (inactive) | 131 | -0.484 (inactive) | -0.000183 (inactive) | 0.00508 (inactive) | 2.67% (inactive) | 14% (inactive)
12 | S=c1nc(C2CC2)[nH]c2ccccc12 | 469 | 0.8% (inactive) | -8.3% (inactive) | 106 | -99% (inactive) | 118 | -0.49 (inactive) | -4.4e-05 (inactive) | 0.0139 (active) | 19% (inactive) | 20.9% (inactive)
13 | COc1cc(NS(=O)(=O)c2ccc(Br)s2)cc(OC)c1 | 596 | 10.2% (inactive) | -27.3% (inactive) | 99.5 | -77.9% (inactive) | 94.3 | -0.402 (inactive) | 6.7e-05 (inactive) | 0.00547 (inactive) | 9.26% (inactive) | 10% (inactive)
14 | O=C(CCCCCn1c(=O)[nH]c2ccsc2c1=O)N1CCCCC1 | 306 | -1.8% (inactive) | 25.2% (inactive) | 91.7 | -75% (inactive) | 85.7 | -0.457 (inactive) | -2.3e-05 (inactive) | 0.0042 (inactive) | 18.4% (inactive) | 6.28% (inactive)
